Paper PMC4672865 (Organic letters, 2015)
pKi: −log10 of the molar value.

Biological target: DNA polymerase β (pol β) (Homo sapiens, UniProt P06746)
Assay: X-ray crystal structure of ternary complex with DNA
Type: biochemical
Procedure, shortened: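 Standard gel assay of pol β: test compound at variable concentrations against a constant dTTP concentration. An observed rate is determined at each inhibitor concentration, rates are plotted against inhibitor concentration, and the data are fit to a hyperbolic decay curve to calculate Ki. Crystal structures are of ternary complexes of test compound with pol β and DNA.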

Row | pKi | SMILES
1 | 5.57 | Cc1cn([C@H]2C[C@H](O)[C@@H](COP(=O)(O)CP(=O)(O)NP(=O)(O)O)O2)c(=O)[nH]c1=O [1a, (α,β)-CH2-(β,γ)-NH-dTTP]
2 | 4.64 | Cc1cn([C@H]2C[C@H](O)[C@@H](COP(=O)(O)NP(=O)(O)CP(=O)(O)O)O2)c(=O)[nH]c1=O [1b, (α,β)-NH-(β,γ)-CH2-dTTP]
